The subject of assay [1] is Acinetobacter baumannii. As to the kind of experiment: Antibacterial activity against Acinetobacter baumannii ATCC 19606 using iron-deficient M9 minimal media after 15 hrs by broth microdilution assay. Format: functional, organism-based. As to conditions: ATCC 19606 = CIP 70.34 = JCM 6841. The gist of the method: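 ATCC 19606 grown overnight at 30 °C on LB agar, washed twice and resuspended in M9 minimal medium with 0.2% casamino acids and 200 μM dipyridyl. Inoculated at A600 0.0003 in this medium plus 1 μM FeCl3. Inhibitors from DMSO at 100 μM final, in triplicate. Tetracycline (100 ng/mL) and 1% DMSO as controls. Incubated at 30 °C; A600 read at 15 h.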

Assay [2] has as its system Acinetobacter baumannii. Briefly: Antibacterial activity against Acinetobacter baumannii ATCC 19606 using iron-replete M9 minimal media after 15 hrs by broth microdilution assay. In kind it is functional, organism-based. As to conditions: ATCC 19606 = CIP 70.34 = JCM 6841. In short, it runs like this: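 ATCC 19606 grown overnight at 30 °C on LB agar, washed twice in dipyridyl-containing M9/casamino acids medium, then diluted to A600 0.0003 in M9 minimal medium with 0.2% casamino acids plus 200 μM FeCl3. Inhibitors from DMSO at 100 μM final, in triplicate. Controls were tetracycline (100 ng/mL) and 1% DMSO. Incubated at 30 °C, A600 measured at 15 h.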

The nature of assay [3]: Displacement of Fl-Sal-AMS from Acinetobacter baumanni BasE expressed in Escherichia coli after 30 mins by fluorescence polarization assay. Also noted: species or system Acinetobacter baumannii. As to conditions: read-out: Kd.
A short description of assay [4]: Displacement of Fl-Sal-AMS from Mycobacterium tuberculosis MbtA expressed in Escherichia coli after 30 mins by fluorescence polarization assay.

The values below come from ChEMBL document CHEMBL2321876.

Activity calls are given as the source filed them. How the calls were made is not given here.

With `Cc1ccsc1-c1cc(C(=O)O)c2cnn(Cc3ccncc3)c2n1`, the outcome in assay [1] and in assay [2] was inactive. Further, the dissociation constant (Kd) in assay [3] worked out at 0.34 µM; in assay [4], 19.2 µM.

`O=C(O)c1cc(-c2ccccc2)cc2c1cnn2Cc1ccncc1`: the outcome in assay [1] and in assay [2] was inactive. The Kd in assay [3] was 0.0848 µM; in assay [4], 27.6 µM.

For the compound `O=C(O)c1cc(-c2ccccc2Cl)nc2c1cnn2Cc1ccncc1`, the outcome in assay [1] and in assay [2] was inactive. For the same compound, the Kd in assay [3] was 2.48 µM; in assay [4], above 100 µM.

Turning to `O=C(O)c1cc(-c2ccc(F)cc2F)nc2c1cnn2Cc1ccncc1`, the result in assay [1] and in assay [2] was inactive. Moreover, the figures for the Kd in assay [3] and in assay [4] were 0.0426 µM and 8 µM, respectively.

In the case of `COc1ccc(-c2cc(C(=O)O)c3cnn(Cc4ccncc4)c3n2)cc1`, the outcome in assay [1] and in assay [2] was inactive. The dissociation constant Kd was determined as 0.0782 µM in assay [3] and 3.23 µM in assay [4].

As to `Nc1cc(-c2ccccc2)nc2c1cnn2Cc1ccncc1`, the result in assay [1] and in assay [2] was inactive. Further, the values for the Kd in assay [3] and in assay [4] were 0.2 µM and 36.4 µM, respectively.

In the case of `O=C(O)c1cc(-c2cccnc2)nc2c1cnn2Cc1ccncc1`, the result in assay [1] and in assay [2] was inactive. For the same compound, the values for the Kd in assay [3] and in assay [4] were 0.132 µM and 16.8 µM, respectively.

Turning to `CC(=O)Nc1ccc(-c2cc(C(=O)O)c3cnn(Cc4ccncc4)c3n2)cc1`, the outcome in assay [1] and in assay [2] was inactive. For the same compound, the Kd in assay [3] was 0.747 µM; in assay [4], 4.2 µM.

With `OCc1cc(-c2ccccc2)nc2c1cnn2Cc1ccncc1`, the result in assay [1] and in assay [2] was inactive. Moreover, the Kd in assay [3] is 0.102 µM; in assay [4], 16.8 µM.

Turning to `O=C(O)c1cc(-c2ccccc2)cc2c1ccn2Cc1ccncc1`, the outcome in assay [1] and in assay [2] was inactive. In addition, the Kd was found to be 52.2 µM in assay [3] and 161 µM in assay [4].

In the case of `O=C(O)c1cc(-c2ccccc2O)nc2c1cnn2Cc1ccncc1`, the outcome in assay [1] and in assay [2] was inactive. Besides, the Kd in assay [3] is 0.255 µM; in assay [4], 6.5 µM.

Turning to `Cc1cccc(-c2cc(C(=O)O)c3cnn(Cc4ccncc4)c3n2)c1`, the result in assay [1] and in assay [2] was inactive. Besides, the Kd in assay [3] was determined as 0.158 µM; in assay [4], 7.4 µM.

As to `O=C(O)c1cc(-c2ccc(O)cc2)nc2c1cnn2Cc1ccncc1`, the outcome in assay [1] and in assay [2] was inactive. Moreover, the dissociation constant (Kd) is 0.00885 µM in assay [3] and 3.7 µM in assay [4].

`Cc1ccccc1-c1cc(C(=O)O)c2cnn(Cc3ccncc3)c2n1`: the outcome in assay [1] and in assay [2] was inactive. The Kd in assay [3] was 2.15 µM; in assay [4] it was above 100 µM.

For the compound `O=C(O)c1cc(-c2ccccc2)cc2nn(Cc3ccncc3)cc12`, the result in assay [1] and in assay [2] was inactive. Moreover, the Kd in assay [3] came to 66.4 µM; in assay [4], 58 µM.

Consider `NC(=O)c1cc(-c2ccccc2)nc2c1cnn2Cc1ccncc1`, for which the outcome in assay [1] and in assay [2] was inactive. The Kd amounted to 0.0668 µM in assay [3] and 8.57 µM in assay [4].

`NC(=O)c1ccc(-c2cc(C(=O)O)c3cnn(Cc4ccncc4)c3n2)cc1`: the outcome in assay [1] and in assay [2] was inactive. Further, the Kd in assay [3] worked out at 0.288 µM; in assay [4] it was 1 µM.

Regarding `O=C(O)c1cc(-c2cccc(Cl)c2)nc2c1cnn2Cc1ccncc1`, the outcome in assay [1] and in assay [2] was inactive. For the same compound, the Kd turned out to be 0.026 µM in assay [3] and 4.6 µM in assay [4].

Turning to `CCNC(=O)c1cc(-c2ccccc2)nc2c1cnn2Cc1ccncc1`, the outcome in assay [1] and in assay [2] was inactive. Besides, the results for the Kd in assay [3] and in assay [4] were 0.908 µM and above 50 µM, respectively.

For `Cc1csc(-c2cc(C(=O)O)c3cnn(Cc4ccncc4)c3n2)c1`, the result in assay [1] and in assay [2] was inactive. Besides, the results for the Kd in assay [3] and in assay [4] were 0.0869 µM and 2.54 µM, respectively.

As to `O=C(O)c1cc(-c2ccccc2-c2ccccc2Cl)nc2c1cnn2Cc1ccncc1`, the result in assay [1] and in assay [2] was inactive. Also, the equilibrium dissociation constant (Kd) is 19.7 µM in assay [3] and above 50 µM in assay [4].

With `O=C(O)c1cc(-c2ccc(-c3ccccc3)cc2)nc2c1cnn2Cc1ccncc1`, the result in assay [1] and in assay [2] was inactive. Further, the Kd in assay [3] came to 0.125 µM; in assay [4] it was 3.5 µM.

With `O=C(O)c1cc(NCCCO)nc2c1cnn2Cc1ccncc1`, the result in assay [1] and in assay [2] was inactive. In addition, the dissociation constant (Kd) in assay [3] was determined as 2.46 µM; in assay [4], 97.7 µM.

In the case of `O=C(O)c1ccc(-c2cc(C(=O)O)c3cnn(Cc4ccncc4)c3n2)cc1`, the result in assay [1] and in assay [2] was inactive. Besides, the values for the Kd in assay [3] and in assay [4] were 0.776 µM and 6.1 µM, respectively.

Consider `COc1ccc(COc2ccc(-c3cc(C(=O)O)c4cnn(Cc5ccncc5)c4n3)cc2)cc1`, for which the result in assay [1] and in assay [2] was inactive. In addition, the Kd in assay [3] was 0.0445 µM; in assay [4] it was 5.8 µM.

Take `CN(C)c1ccc(-c2cc(C(=O)O)c3cnn(Cc4ccncc4)c3n2)cc1`: the outcome in assay [1] and in assay [2] was inactive. Also, the Kd in assay [3] was 0.628 µM; in assay [4] it was 1.7 µM.

For `Cc1ccc(-c2cc(C(=O)O)c3cnn(Cc4ccncc4)c3n2)s1`, the outcome in assay [1] and in assay [2] was inactive. Moreover, the Kd in assay [3] was found to be 0.0076 µM; in assay [4], 2.6 µM.

For the compound `C=Cc1cc(C(=O)O)c2cnn(Cc3ccncc3)c2n1`, the result in assay [1] and in assay [2] was inactive. The Kd in assay [3] is 1.9 µM; in assay [4] it was above 100 µM.

Turning to `COc1cc(-c2cc(C(=O)O)c3cnn(Cc4ccncc4)c3n2)ccc1C(=O)O`, the outcome in assay [1] and in assay [2] was inactive. Also, the figures for the Kd in assay [3] and in assay [4] were 1.7 µM and 49.9 µM, respectively.

Take `CC(C)NC(=O)c1cc(-c2ccccc2)nc2c1cnn2Cc1ccncc1`: the outcome in assay [1] and in assay [2] was inactive. In addition, the results for the equilibrium dissociation constant (Kd) in assay [3] and in assay [4] were 0.164 µM and above 100 µM, respectively.

Turning to `O=C(O)c1cc(-c2ccc(-c3ccc(Br)cc3)cc2)nc2c1cnn2Cc1ccncc1`, the outcome in assay [1] and in assay [2] was inactive. In addition, the results for the Kd in assay [3] and in assay [4] were 0.181 µM and 19.7 µM, respectively.

`O=C(O)c1cc(NCc2ccccc2)nc2c1cnn2Cc1ccncc1`: the outcome in assay [1] and in assay [2] was inactive. The Kd was 2.32 µM in assay [3] and 6.02 µM in assay [4].

As for `O=C(O)c1cc(-c2ccco2)nc2c1cnn2Cc1ccncc1`, the outcome in assay [1] and in assay [2] was inactive. Also, the results for the Kd in assay [3] and in assay [4] were 0.342 µM and 19.5 µM, respectively.

Consider `CCCCCCCCCCCCOc1ccc(-c2cc(C(=O)O)c3cnn(Cc4ccncc4)c3n2)cc1`, for which the outcome in assay [1] and in assay [2] was inactive. For the same compound, the Kd in assay [3] was 28.4 µM; in assay [4], above 50 µM.

Turning to `CCCCCCCCOc1ccc(-c2cc(C(=O)O)c3cnn(Cc4ccncc4)c3n2)cc1`, the result in assay [1] and in assay [2] was inactive. Also, the Kd was 0.191 µM in assay [3] and above 50 µM in assay [4].

Turning to `C#Cc1cc(C(=O)O)c2cnn(Cc3ccncc3)c2n1`, the outcome in assay [1] and in assay [2] was inactive. Besides, the Kd stood at 2.04 µM in assay [3] and 18.5 µM in assay [4].

Turning to `Cc1ccc(-c2cc(C(=O)O)c3cnn(Cc4ccncc4)c3n2)cc1`, the result in assay [1] and in assay [2] was inactive. For the same compound, the Kd in assay [3] came to 0.212 µM; in assay [4], 1.44 µM.

`O=C(O)c1cc(-c2cccs2)nc2c1cnn2Cc1ccncc1`: the outcome in assay [1] and in assay [2] was inactive. Further, the results for the Kd in assay [3] and in assay [4] were 0.443 µM and 6.68 µM, respectively.

For `O=C(O)c1cc(/C=C/c2ccccc2)nc2c1cnn2Cc1ccncc1`, the outcome in assay [1] and in assay [2] was inactive. In addition, the Kd came to 0.28 µM in assay [3] and 5.1 µM in assay [4].

Turning to `COc1ccc(Cn2ncc3c(C(=O)O)cc(-c4ccccc4)nc32)cc1`, the result in assay [1] and in assay [2] was inactive. For the same compound, the Kd in assay [3] is above 100 µM.
